Published values of several laboratories.
Compare with care: the assays were run in different laboratories.
FPR1: fMet-Leu-Phe receptor (FPR1, Homo sapiens, UniProt P21462)
CES2: Cocaine esterase (CES2, Homo sapiens, UniProt O00748)
SLC6A2: Sodium-dependent noradrenaline transporter (SLC6A2, Homo sapiens, UniProt P23975)
Oprk1: Kappa-type opioid receptor (Oprk1, Mus musculus, UniProt P33534)

| SMILES | target | observed | mode | method | notes | endpoint | value |
| --- | --- | --- | --- | --- | --- | --- | --- |
| N#Cc1ccc(C[C@H](Nc2nnc(-c3cccc(Br)c3)s2)C(=O)N2CCc3ccccc32)cc1 | FPR1 | calcium signal | agonist | – | – | EC50 | 32.9 µM |
| COc1cc(Nc2c(C#N)cnc3cc(OCCCN4CCN(C)CC4)c(OC)cc23)c(Cl)cc1Cl | CES2 | enzyme activity | inhibitor | fluorescence | with preincubation | IC50 | 22 µM |
| CNc1nc(C#Cc2ccc(Cl)s2)nc2c1ncn2[C@H]1[C@H](O)[C@H](O)[C@]2(CC#N)C[C@H]12 | SLC6A2 | ligand displacement | – | radioligand | – | EC50 | 3.9 µM |
| CC(=O)[C@H]1CC[C@H]2[C@@H]3CC=C4C[C@@H](O)CC[C@]4(C)[C@H]3CC[C@]12C | CES2 | enzyme activity | inhibitor | fluorescence | with preincubation | IC50 | > 100 µM |
| N#Cc1ccc(C[C@H](Nc2nnc(-c3cccc(Br)c3)o2)C(=O)N2CCc3ccccc32)cc1 | FPR1 | calcium signal | agonist | – | – | EC50 | 27 µM |
| CCOC(=O)[C@@]12C[C@@H]1[C@@H](n1cnc3c(Nc4ccccc4)nc(C#Cc4ccc(Cl)s4)nc31)[C@H](O)[C@@H]2O | SLC6A2 | ligand displacement | – | radioligand | – | Ki | 2.3 µM |
| COc1cc2c(cc1OC)C(=O)/C(=C/c1ccc(O)cc1)C2 | CES2 | enzyme activity | inhibitor | fluorescence | with preincubation | IC50 | 1.89 µM |
| CCCC[C@H](NC(C)=O)C(=O)N[C@H]1CC(=O)NCCCC[C@@H](C(=O)N[C@@H](C(=O)N2CCC[C@@H]2C(N)=O)C(C)C)NC(=O)[C@H](Cc2c[nH]c3ccccc23)NC(=O)[C@H](CCCN=C(N)N)NC(=O)[C@@H](Cc2ccc3ccccc3c2)NC(=O)[C@@H]2CCCN2C1=O | Melanocortin receptor 4 (MC4R, Homo sapiens, UniProt P32245) | cAMP | agonist | – | – | EC50 | > 1 µM |
| O=c1c(O[C@@H]2O[C@H](CO)[C@H](O)[C@H](O)[C@H]2O)c(-c2ccc(O)c(O)c2)oc2cc(O)cc(O)c12 | srtA (Staphylococcus aureus, UniProt Q2FV99) | binding | – | SPR | – | Kd | 19.5 µM |
| CNC(=O)[C@@]12C[C@@H]1[C@@H](n1cnc3c(NCc4cccc(Cl)c4)nc(C#Cc4ccc(Cl)s4)nc31)[C@H](O)[C@@H]2O | SLC6A2 | ligand displacement | – | radioligand | – | Ki | 2.3 µM |
| CC(C)[C@@H](CN1CCc2ccccc2C1)NC(=O)c1ccc([N+](=O)[O-])s1 | Oprk1 | ligand displacement | – | radioligand | – | Ki | 9.06 µM |
| CCOC(=O)[C@@]12C[C@@H]1[C@@H](n1cnc3c(NCCCCCCc4ccccc4)nc(C#Cc4ccc(Cl)s4)nc31)[C@H](O)[C@@H]2O | SLC6A2 | ligand displacement | – | radioligand | – | Ki | 5.4 µM |
| CC(C)[C@@H](CN1CCc2ccccc2C1)NC(=O)c1cccc(-c2cccnc2)c1 | Oprk1 | ligand displacement | – | radioligand | – | Ki | 6.15 µM |
| O=C(c1ccc(OCCN2CCCCC2)cc1)c1c(-c2ccc(O)cc2)sc2cc(O)ccc12 | CES2 | enzyme activity | inhibitor | fluorescence | with preincubation | IC50 | > 100 µM |
| CNC(=O)[C@@]12C[C@@H]1[C@@H](n1cnc3c(Nc4ccccc4)nc(C#Cc4ccc(Cl)s4)nc31)[C@H](O)[C@@H]2O | SLC6A2 | ligand displacement | – | radioligand | – | Ki | 2.5 µM |
| O=c1cc(-c2ccc(O)cc2)oc2cc(O)cc(O)c12 | NACHT, LRR and PYD domains-containing protein 3 (NLRP3, Homo sapiens, UniProt Q96P20) | binding | – | SPR | – | Kd | 18.7 µM |
| CN1C(C(=O)Nc2ccccn2)=C(O)c2ccccc2S1(=O)=O | CES2 | enzyme activity | inhibitor | fluorescence | with preincubation | IC50 | > 100 µM |
| CC(C)[C@H](CN1CCc2ccccc2C1)NC(=O)c1c(Cl)cncc1Cl | Oprk1 | ligand displacement | – | radioligand | – | Ki | 12.5 µM |
| COc1cc2c(cc1OC)C(=O)/C(=C/c1cccc3ccccc13)C2 | CES2 | enzyme activity | inhibitor | fluorescence | with preincubation | IC50 | 15.3 µM |
| CCOC(=O)[C@@]12C[C@@H]1[C@@H](n1ccc3c(NCCCCCc4ccccc4)nc(C#Cc4ccccc4)nc31)[C@H](O)[C@@H]2O | SLC6A2 | ligand displacement | – | radioligand | – | Ki | 0.47 µM |
